Measured values published in ChEMBL document CHEMBL1135934, “Structure-activity relationships of methoctramine-related polyamines as muscular nicotinic receptor noncompetitive antagonists. 2. Role of polymethylene chain lengths separating amine functions and of substituents on the terminal nitrogen atoms” (J Med Chem, 2002).

Key:
[1] = biological target: Muscarinic acetylcholine receptor M3 (Cavia porcellus) (UniProt Q8VH26); assay: Antagonist affinity at muscarinic acetylcholine receptor (mAChR) of guinea pig longitudinal ileum (M3); assay type: functional, tissue-based
Outline: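 Guinea pig ileum (either sex, 200-400 g) in a 15 mL organ bath of physiological salt solution, gassed 5% CO2/95% O2, pH 7.4. Arecaidine propargyl ester curves (0.01-0.5 µM) were run at 30 min intervals, with the first discarded and the second taken as control. A repeat curve followed 60 min antagonist. pK came from graphical EC50 dose ratios by the Furchgott equation.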

[2] = Antagonism of carbachol action on nAChR of isolated frog rectus abdominus.; assay type: functional, tissue-based, Rectus abdominis muscle
[3] = test system: Muscarinic acetylcholine receptor M2 (Cavia porcellus); assay: Antagonist affinity at muscarinic acetylcholine receptor (mAChR) of guinea pig left atrium (M2); conditions: Cardiac atrium
[4] = biological target: Acetylcholine receptor (Torpedo californica) (UniProt P02710+P02712+P02718+P02714); conditions: Tetronarce californica; Electric organ

Chain of Muscarinic acetylcholine receptor M3 (Cavia porcellus) (Q8VH26 1-587): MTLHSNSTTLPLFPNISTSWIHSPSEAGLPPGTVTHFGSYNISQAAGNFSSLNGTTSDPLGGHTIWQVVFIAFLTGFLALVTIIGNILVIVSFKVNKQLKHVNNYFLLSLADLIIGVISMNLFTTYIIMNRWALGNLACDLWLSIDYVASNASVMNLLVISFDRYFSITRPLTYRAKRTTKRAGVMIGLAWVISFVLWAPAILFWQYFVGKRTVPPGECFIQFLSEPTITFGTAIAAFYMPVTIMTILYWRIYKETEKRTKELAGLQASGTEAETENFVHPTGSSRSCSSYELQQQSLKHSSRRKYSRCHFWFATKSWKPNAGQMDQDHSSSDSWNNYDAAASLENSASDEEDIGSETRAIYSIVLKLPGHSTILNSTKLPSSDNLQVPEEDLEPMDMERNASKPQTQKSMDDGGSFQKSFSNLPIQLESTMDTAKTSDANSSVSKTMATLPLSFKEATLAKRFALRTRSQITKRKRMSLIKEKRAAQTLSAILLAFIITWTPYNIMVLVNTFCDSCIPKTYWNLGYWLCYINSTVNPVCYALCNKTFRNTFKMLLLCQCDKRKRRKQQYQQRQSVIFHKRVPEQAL

Row | Compound | pKB [1] | Log IC50 [2] | pKB [3] | pKapp [4]
1 | COc1ccccc1CNCCCCCCOCCCCCCCCOCCCCCCNCc1ccccc1OC | < 5 | -5.14 | < 5 | –
2 | COc1ccccc1CNCCCCCCNCCCCCCCCNCCCCCCNCc1ccccc1OC [METHOCTRAMINE] | 6.14 | -5.93 | – | 6.21
3 | CCCC(=O)NC(Cc1ccc(O)cc1)C(=O)NCCCNCCCCNCCCN (stereo unspecified) | < 5 | -4.62 | – | 3.94
4 | [N-]=[N+]=Nc1ccc(C(=O)NCCCNCCCCCCNCCCCCCCCCCCCNCCCCCCNCCCNC(=O)c2ccc(N=[N+]=[N-])cc2O)c(O)c1 | – | -6.17 | – | 5.72
5 | COc1ccccc1CNCCCNCCCCCCNCCCCCCCCCCCCNCCCCCCNCCCNCc1ccccc1OC | < 5 | -6.66 | 6.5 | 7.04
6 | COc1ccc2cc(C(=O)NCCCNCCCCCCNCCCCCCCCNCCCCCCNCc3cc(I)ccc3OC)c(=O)oc2c1 | 5.68 | -7.11 | – | 6.8
7 | COc1ccccc1CNCCCNCCCCCCNCCCCCCCCNCCCCCCNCCCNCc1ccccc1OC | < 6 | -6.44 | < 6 | 6.66
8 | [N-]=[N+]=Nc1ccc(C(=O)NCCCNCCCCCCNCCCCCCCCNCCCCCCN)c(O)c1 | 7.35 | -6.39 | 7.01 | 5.46
9 | c1ccc(C(CNCCCCCCNCCCCCCCCNCCCCCCNCC(c2ccccc2)c2ccccc2)c2ccccc2)cc1 | 5.4 | -6.31 | 5.98 | –
10 | [N-]=[N+]=Nc1ccc(C(=O)NCCCNCCCCCCNCCCCCCCCNCCCCCCNCCCNC(=O)c2ccc(N=[N+]=[N-])cc2O)c(O)c1 | – | -5.8 | – | 5.86
11 | COc1ccccc1CNCCCNCCCCCCNCCCCCCNCCCCCCNCCCNCc1ccccc1OC | < 5 | -6.42 | 6.15 | 6.4
12 | COc1ccccc1CNCCCCCCNCCCCCCNCCCCCCNCCCCCCNCc1ccccc1OC | 5.3 | -6.68 | 6.98 | –
13 | COc1ccc2cc(C(=O)NCCCNCCCCCCNCCCCCCCCNCCCCCCNCc3ccccc3OC)c(=O)oc2c1 | 6.19 | -6.21 | – | 6.41
14 | COc1ccccc1CNCc1ccc(CNCCCCCCCCCCCCNCc2ccc(CNCc3ccccc3OC)cc2)cc1 | < 5 | -6.43 | < 5 | 6.19
15 | COc1ccccc1CNCCCCCCNCCCCCCCCCCCCNCCCCCCNCc1ccccc1OC | 5.98 | -7.02 | 7.35 | 5.66
16 | COc1ccccc1CCNCCCCCCNCCCCCCCCNCCCCCCNCCc1ccccc1OC | 5.32 | -5.36 | 6.64 | –
17 | COc1ccccc1CNCCCCCCNCc1ccc(-c2ccc(-c3ccc(CNCCCCCCNCc4ccccc4OC)cc3)cc2)cc1 | < 5 | -6.3 | < 5 | 6.35
18 | CCCC(=O)N[C@H](Cc1ccc(O)cc1)C(=O)NCCCNCCCCCCNCCCCCCNCCCCCCNCc1ccccc1OC | 5.08 | -5.48 | 5.87 | 6.12
19 | CCCC(=O)N[C@H](Cc1ccc(O)cc1)C(=O)NCCCNCCCCCCNCCCCCCCCCCCCNCCCCCCN | – | -6.3 | – | 5.28
20 | CCCC(=O)N[C@H](Cc1ccc(O)cc1)C(=O)NCCCNCCCCCCNCCCCCCNCCCCCCN | 5.16 | -5.62 | < 5 | 4.63
21 | COc1ccccc1CN(C)CCCCCCN(C)CCCCCCCCN(C)CCCCCCN(C)Cc1ccccc1OC | < 5 | -5.88 | 6.79 | –
22 | CCCC(=O)N[C@H](Cc1ccc(O)cc1)C(=O)NCCCNCCCCCCNCCCCCCCCCCCCNCCCCCCNCc1ccccc1OC | – | -6.27 | – | 5.89
